Test results taken from ChEMBL document CHEMBL2380254, “Optimization of tocotrienols as antiproliferative and antimigratory leads” (Eur J Med Chem, 2013).

Legend:
Type in all cases: functional, cell-based
[1] = Antiproliferative activity against mouse +SA cells by MTT assay; details: +SA cell
Method in brief: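 Mouse +SA mammary epithelial cells in serum-free DMEM/F12 with BSA, transferrin, insulin and EGF. Compounds from DMSO stock conjugated to BSA (overnight, 37 °C); 0–40 µM, final DMSO <0.1%. MTT 0.42 mg/mL for 4 h at 37 °C, isopropanol solubilization, OD 570 nm. Cell number from a standard curve; IC50 by non-linear regression.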

[2] = test system: MCF7; assay: Antiproliferative activity against human MCF7 cells by MTT assay
Method in brief: (§1)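 Cells plated at 8 × 10^3/well (MDA-MB-231) or 10^4/well (MCF7) in 96-well plates. Compounds fed in media with 5% FBS (MDA-MB-231) or 1% FBS (MCF7). MTT read-out of viable cells.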

[3] = test system: MDA-MB-231; assay: Antimigratory activity against human MDA-MB-231 cells after 24 hrs by wound-healing assay; details: MDA-MB-231, 24 h
Method in brief: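 MDA-MB-231 in RPMI 1640 with 10% FBS grown to >95% confluent monolayer, scratched with a pipette tip and washed. Then 24 h exposure in 0.5% serum at five non-toxic concentrations in DMSO, triplicate, DMSO as negative control. Diff Quick fixed and stained; migrated cells counted in ≥3 random 40× fields. IC50 = concentration inhibiting migration of 50% of cells.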

[4] = test system: MDA-MB-231; assay: Antiproliferative activity against human MDA-MB-231 cells by MTT assay; method in brief: as §1

Row | Structure (SMILES) | IC50 [1] [µM] | IC50 [2] [µM] | IC50 [3] [µM] | IC50 [4] [µM]
1 | C=CCN1COc2c(C)c(C)c3c(c2C1)CC[C@@](C)(CC/C=C(\C)CC/C=C(\C)CCC=C(C)C)O3 | 11.6 | – | – | –
2 | CC(C)=CCC/C(C)=C/CC/C(C)=C/CC[C@]1(C)CCc2cc(O)c(CO)c(C)c2O1 | 6.6 | – | – | –
3 | CC(C)=CCC/C(C)=C/CC/C(C)=C/CC[C@]1(C)CCc2c3c(c(C)c(C)c2O1)OCN(CCCO)C3 | 2.5 | > 20 | 8.1 | 9.6
4 | CC(C)=CCC/C(C)=C/CC/C(C)=C/CC[C@]1(C)CCc2c3c(c(C)c(C)c2O1)OCN(C1CCN(Cc2ccccc2)CC1)C3 | 8.7 | – | – | –
5 | COc1ccc(CCN2COc3cc4c(c(C)c3C2)O[C@](C)(CC/C=C(\C)CC/C=C(\C)CCC=C(C)C)CC4)cc1OC | 0.84 | – | – | –
6 | CC(C)=CCC/C(C)=C/CC/C(C)=C/CC[C@]1(C)CCc2cc(O)cc(C)c2O1 [DELTA-TOCOTRIENOL] | – | – | > 40 | –
7 | CC(C)=CCC/C(C)=C/CC/C(C)=C/CC[C@]1(C)CCc2c3c(c(C)c(C)c2O1)OCN(Cc1cccc([N+](=O)[O-])c1)C3 | 24.6 | – | – | –
8 | CC(C)=CCC/C(C)=C/CC/C(C)=C/CC[C@]1(C)CCc2c3c(c(C)c(C)c2O1)OCN(CCCCCC(=O)O)C3 | 5 | – | – | –
9 | CC(C)=CCC/C(C)=C/CC/C(C)=C/CC[C@]1(C)CCc2c3c(c(C)c(C)c2O1)OCN(C)C3 | 2.2 | – | – | –
10 | CC(C)=CCC/C(C)=C/CC/C(C)=C/CC[C@]1(C)CCc2c3c(c(C)c(C)c2O1)OCN(CCCCC(=O)O)C3 | 1.8 | – | – | –
11 | CC(C)=CCC/C(C)=C/CC/C(C)=C/CC[C@]1(C)CCc2c3c(cc(C)c2O1)OCN(CCO)C3 | 4.2 | 6 | 1.3 | > 5
12 | CC(C)=CCC/C(C)=C/CC/C(C)=C/CC[C@]1(C)CCc2cc3c(c(C)c2O1)CN(CCO)CO3 | 0.96 | – | – | –
13 | CC(C)=CCC/C(C)=C/CC/C(C)=C/CC[C@]1(C)CCc2c(CO)c(O)c(C)c(C)c2O1 | 2.6 | – | – | –
14 | CC(C)=CCC/C(C)=C/CC/C(C)=C/CC[C@]1(C)CCc2c3c(c(C)c(C)c2O1)OCN(CCO)C3 | 1.7 | – | – | –
15 | CC(C)=CCC/C(C)=C/CC/C(C)=C/CC[C@]1(C)CCc2c(CO)c(O)cc(C)c2O1 | > 20 | – | – | –
16 | CCOC(CCN1COc2cc(C)c3c(c2C1)CC[C@@](C)(CC/C=C(\C)CC/C=C(\C)CCC=C(C)C)O3)OCC | 1 | – | – | –
17 | CC(C)=CCC/C(C)=C/CC/C(C)=C/CC[C@]1(C)CCc2c3c(cc(C)c2O1)OCN(Cc1cccc([N+](=O)[O-])c1)C3 | 29.1 | – | – | –
18 | CC(C)=CCC/C(C)=C/CC/C(C)=C/CC[C@]1(C)CCc2c3c(cc(C)c2O1)OCN(CCCCC(=O)O)C3 | 11.9 | – | – | –
19 | CC(C)=CCC/C(C)=C/CC/C(C)=C/CC[C@]1(C)CCc2c3c(c(C)c(C)c2O1)OCN(CC1CCNCC1)C3 | 4.6 | > 20 | – | 0.8
20 | CCOC(CCN1COc2c(C)c(C)c3c(c2C1)CC[C@@](C)(CC/C=C(\C)CC/C=C(\C)CCC=C(C)C)O3)OCC | 9.3 | – | – | –
21 | CC(C)=CCC/C(C)=C/CC/C(C)=C/CC[C@]1(C)CCc2c3c(c(C)c(C)c2O1)OCN(Cc1ccccc1)C3 | 2 | > 20 | – | 27.3
22 | CC(C)=CCC/C(C)=C/CC/C(C)=C/CC[C@]1(C)CCc2c3c(cc(C)c2O1)OCN(C)C3 | 1.3 | – | – | –
23 | CC(C)=CCC/C(C)=C/CC/C(C)=C/CC[C@]1(C)CCc2c3c(cc(C)c2O1)OCN(CCCCCC(=O)O)C3 | 5.1 | – | – | –
